The text below walks through data of ChEMBL document CHEMBL1137562, “Synthesis and structure-activity relationships of 16-modified analogs of 2-methoxyestradiol” (Bioorg Med Chem, 2007).

One experiment concerns MCF7. The experiment in a line: Antiproliferative activity against human MCF7 cells after 8 to 10 days relative to 2-methoxyestradiol. The experiment is classed as functional. In short, it runs like this:
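Estrogen-dependent MCF-7 cells (passage 60–90) plated at 20–30,000 cells/well and left overnight. Cells were washed and starved 3 days in phenol red-free IMEM with 2% charcoal-dextran-stripped FBS, then treated with increasing concentrations in the same medium, refreshed every 2–3 days. Cells were Coulter-counted after 8 or 10 days. Triplicates in at least two independent experiments; stimulation index relative to 2-methoxyestradiol (1.00).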

Another experiment concerns MDA-MB-231. The experiment in a line: Antiproliferative activity against human MDA-MB-231 cells after 48 hrs. The experiment is classed as functional, cell-based. The settings on record: MDA-MB-231, 48 h. In short, it runs like this:
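MDA-MB-231 cells kept in DMEM with 10% FBS, 2 mM L-glutamine and penicillin/streptomycin, plated at 2000 cells/well and left to attach overnight. Cells were exposed to increasing concentrations for 48 h. Proliferation was read as DNA synthesis by colorimetric BrdU ELISA. Triplicates in at least two independent experiments, reported as mean ±SD.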

The test system of another experiment is HUVEC. Briefly: Antiproliferative activity against human HUVECs after 48 hrs. The experiment is classed as cell-based. In short, it runs like this: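 HUVEC kept in EGM, plated at 5000 cells/well and left to attach overnight. Cells were exposed to increasing drug concentrations for 48 h at 37 °C. DNA synthesis was read by colorimetric BrdU ELISA. Each concentration was run in triplicate in at least two independent experiments, reported as mean ±SD.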

In the case of `COc1cc2c(cc1O)CC[C@@H]1[C@@H]2CC[C@]2(C)[C@@H](O)[C@H](CO)C[C@@H]12`, the Activity in the experiment with MCF7 is on record as 0.93. Besides, the values for the IC50 in the experiment with MDA-MB-231 and in the experiment on HUVEC were 4.26 µM and 2.92 µM, respectively.

Compound `CCC[C@@H]1C[C@H]2[C@@H]3CCc4cc(O)c(OC)cc4[C@H]3CC[C@]2(C)[C@H]1O` yielded an Activity in the experiment on MCF7 of 0.83. For the same compound, the values for the IC50 in the experiment with MDA-MB-231 and in the experiment with HUVEC were 35.1 µM and 6.55 µM, respectively.

Compound `CCCC[C@H]1C[C@H]2[C@@H]3CCc4cc(O)c(OC)cc4[C@H]3CC[C@]2(C)[C@H]1O` returned an Activity in the experiment with MCF7 of 0.82. The IC50 (as a rule, the midpoint of a concentration-inhibition curve) stood at 37.9 µM with MDA-MB-231 and 8.17 µM with HUVEC.

In the experiment with MCF7, `CCCC[C@@H]1C[C@H]2[C@@H]3CCc4cc(O)c(OC)cc4[C@H]3CC[C@]2(C)[C@H]1O` showed an Activity of 0.73. The IC50 was 27.9 µM in the experiment with MDA-MB-231 and 18.2 µM in the experiment on HUVEC.

Take `COc1cc2c(cc1O)CC[C@@H]1[C@@H]2CC[C@]2(C)[C@@H](O)[C@H](CC(C)C)C[C@@H]12`: the Activity in the experiment on MCF7 was 0.41. For the same compound, the values for the IC50 with MDA-MB-231 and in the experiment with HUVEC were 38.3 µM and 7.15 µM, respectively.

`COc1cc2c(cc1O)CC[C@@H]1[C@@H]2CC[C@]2(C)[C@@H](O)[C@H](C)C[C@@H]12`: in the experiment on MCF7, the Activity is reported as 2.07. The results for the IC50 with MDA-MB-231 and in the experiment on HUVEC were 0.74 µM and 0.35 µM, respectively.

In the experiment on MCF7, `COc1cc2c(cc1O)CC[C@@H]1[C@@H]2CC[C@]2(C)[C@@H](O)[C@H](CN(C)C)C[C@@H]12` had an Activity of 1.43. Besides, the IC50 in the experiment on MDA-MB-231 stood at 22.7 µM; in the experiment with HUVEC, 36.8 µM.

In the experiment with MCF7, `CC[C@@H]1C[C@H]2[C@@H]3CCc4cc(O)c(OC)cc4[C@H]3CC[C@]2(C)[C@H]1O` showed an Activity of 1.09. Further, the results for the IC50 with MDA-MB-231 and with HUVEC were 3.59 µM and 1.35 µM, respectively.

Consider `CCC[C@H]1C[C@H]2[C@@H]3CCc4cc(O)c(OC)cc4[C@H]3CC[C@]2(C)[C@H]1O`, for which the Activity in the experiment with MCF7 was 0.93. For the same compound, the IC50 in the experiment with MDA-MB-231 was determined as 45.1 µM; in the experiment with HUVEC, 17.1 µM.

Consider `COc1cc2c(cc1O)CC[C@@H]1[C@@H]2CC[C@]2(C)[C@@H](O)[C@@H](C)C[C@@H]12`, for which, in the experiment with MCF7, the Activity is on record as 1.62. Besides, the IC50 in the experiment with MDA-MB-231 stood at 2.4 µM; in the experiment with HUVEC, 2.26 µM.

Consider `COc1cc2c(cc1O)CC[C@@H]1[C@@H]2CC[C@]2(C)[C@@H](O)[C@@H](CO)C[C@@H]12`, for which the Activity in the experiment with MCF7 is 1.14. Moreover, the IC50 with MDA-MB-231 turned out to be 6.09 µM; in the experiment on HUVEC, 6.36 µM.

In the case of `COc1cc2c(cc1O)CC[C@@H]1[C@@H]2CC[C@]2(C)[C@@H](O)CC[C@@H]12` [2-METHOXYESTRADIOL], the IC50 turned out to be 1 µM with MDA-MB-231 and 0.84 µM with HUVEC.
